Source: PubChem
Neddylation inh: inhibitors of human cullin neddylation; AID 651699; P61081+Q13564; inhibition, % at 25 µM; TR-FRET cullin neddylation, biochemical; 360,000 tested, 0.58% active; in the data active means inhibition above about 36%
ASAP1 inh: ASAP1 ArfGAP inhibition; Q9ULH1; ASAP1-stimulated ARF1 GTP hydrolysis, GDP FP detection; inhibition, % at 16.5 µM; 360,000 tested, 0.19% active; in the data active means inhibition above about 25%;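 further: 0% = vehicle with enzyme and substrate and 100% = no enzyme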
Target sequence (Q9ULH1 325-724 limits assumed): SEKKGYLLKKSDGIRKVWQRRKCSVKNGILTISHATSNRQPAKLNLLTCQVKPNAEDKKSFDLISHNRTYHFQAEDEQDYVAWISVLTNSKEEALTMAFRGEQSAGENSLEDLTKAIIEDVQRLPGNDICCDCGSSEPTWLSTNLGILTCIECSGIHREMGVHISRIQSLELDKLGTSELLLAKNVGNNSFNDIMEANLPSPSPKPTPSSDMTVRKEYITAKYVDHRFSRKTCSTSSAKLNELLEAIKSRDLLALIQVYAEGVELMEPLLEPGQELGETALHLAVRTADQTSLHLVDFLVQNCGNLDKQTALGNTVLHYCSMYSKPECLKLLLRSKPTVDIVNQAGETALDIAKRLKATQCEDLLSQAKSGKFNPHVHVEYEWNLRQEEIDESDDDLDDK
H9c2 protect: myocardial damage modulation in H9c2 cells; 360,000 tested, 0.63% active; protection from H2O2 cell death, % at 20 µM; H9c2 cardiomyocytes, H2O2 injury protection, ATPLite, 2 h;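 active means compounds giving at least 50% protection of heart cells from peroxide-induced death in the single-dose screen, raw or plate-pattern-corrected value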;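 further: 0% = DMSO wells with peroxide and 100% = DMSO wells without peroxide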
ARFGAP1 inh: inhibits rat ARF GTPase activating protein 1; 360,000 tested, 0.26% active; Q62848; Arfgap1-stimulated ARF1 GTP hydrolysis, GDP FP detection; inhibition, % at 16.5 µM; AID 651572;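 active means inhibition above a per-plate limit, mean inhibition of low control wells plus 3 SD, cut at about 25% in these data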;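 further: 0% = DMSO wells with enzyme and 100% = wells lacking Arfgap1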
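Assay system: Rat Arfgap1 GAP domain (His6, aa 1-136), purified enzyme | Buffer or medium: HEPES 25 mM pH 7.5, NaCl 150 mM, MgCl2, DTT | Schedule: GTP hydrolysis reaction 2 h at 25 °C | Signal: FP of antibody-bound GDP Alexa 633 tracer, ex 620/em 688 nm | Measure: Percent inhibition of Arfgap1-stimulated GTP hydrolysis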
Neddyl conf: confirmation of human cullin neddylation inhibitors | TR-FRET cullin neddylation biochemical assay | calls only at 25 µM | shares compounds with Neddylation inh | 1,800 tested, 13% active; in the data active means inhibition above about 40%;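 further: neddylation substrate is the cullin 1 ring ligase complex with SKP2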
* hit, by the source's call. In the library only some 1.6% were active in any assay of this set; here they are far more common.

Results for CC(=O)c1oc2ccccc2c1N ?
Neddylation inh: -9; ASAP1 inh: -11; H9c2 protect: -4; ARFGAP1 inh: 0

What do the screens show for `N#CC1=C(N)N(c2ccc(Br)cc2)C2=C(C(=O)CCC2)C1c1cccnc1` (stereo not drawn)?
Neddylation inh: 42*; ASAP1 inh: 13; H9c2 protect: -2; ARFGAP1 inh: -1; Neddyl conf: inactive

What do the screens show for `O=c1[nH]c(N2CCN(c3ccccc3)CC2)nc2c1CCC2`?
Neddylation inh: 1; ASAP1 inh: -8; H9c2 protect: 51*; ARFGAP1 inh: -1

What do the screens show for `COc1ccc(-c2csc(C(O)c3ccccc3)n2)cn1` (stereo not drawn)?
Neddylation inh: -13; H9c2 protect: -6

What do the screens show for `Cc1cc(N2CCN(C)CC2)nc2ccc(NC(=O)CCC(=O)NCCCOC(C)C)cc12`?
Neddylation inh: 33; ASAP1 inh: 14; H9c2 protect: -3; ARFGAP1 inh: 14

How did CCN(CC)CCCNC(=O)c1cc2c(-c3cccc(OC)c3)nn(C)c2s1 do in these assays?
ASAP1 inh: 15; H9c2 protect: 15; ARFGAP1 inh: 17

What do the screens show for `COc1ccc(NC(=O)c2oc3ccccc3c2NC(=O)c2ccc3c(c2)OCO3)cc1`?
Neddylation inh: 42*; ASAP1 inh: 12; H9c2 protect: 19; ARFGAP1 inh: 16; Neddyl conf: inactive

Results for O=C(c1ccco1)N1N=C(c2cccs2)CC1c1ccc(F)cc1 (stereo not drawn) ?
Neddylation inh: 46*; ASAP1 inh: 4; H9c2 protect: 7; ARFGAP1 inh: 5; Neddyl conf: inactive

What do the screens show for `CCOC(=O)c1sc2nccc(N(C)C)c2c1N=CNOCc1ccccc1`?
Neddylation inh: 41*; ASAP1 inh: 3; H9c2 protect: 1; ARFGAP1 inh: 5; Neddyl conf: inactive

How did CCC1C(=O)n2nc(-c3ccccc3)cc2N=C1C (stereo not drawn) do in these assays?
Neddylation inh: 49*; ASAP1 inh: -8; H9c2 protect: -5; ARFGAP1 inh: 3; Neddyl conf: inactive

Results for CN(C)CCCNC(=O)C[C@H]1C[C@H](C(=O)N2CCCCC2)[C@@]2(C)c3[nH]c4cc(-c5ccco5)ccc4c3CCN2C1=O ?
Neddylation inh: 48*; ASAP1 inh: 4; H9c2 protect: 16; ARFGAP1 inh: -7; Neddyl conf: inactive

How did COc1ccc(C2CC(=O)C(c3cc(OC)c(OC)c(OC)c3)=CN2Cc2ccccc2)cc1 (stereo not drawn) do in these assays?
ASAP1 inh: 9; ARFGAP1 inh: 7

What do the screens show for `COc1cc(-c2cc(O)c(-c3ccc4ccccc4n3)c(=O)[nH]2)cc(OC)c1OC`?
Neddylation inh: -15; ASAP1 inh: 12; H9c2 protect: 62*; ARFGAP1 inh: -9

How did Cc1cc(-c2ccccc2)c2nncn2n1 do in these assays?
Neddylation inh: 40*; ASAP1 inh: -7; H9c2 protect: 1; ARFGAP1 inh: -2; Neddyl conf: active

What do the screens show for `COc1cc(OC)c2cc(C(=O)N/N=C/c3cccc(OC)c3O)[nH]c2c1`?
Neddylation inh: 14; ASAP1 inh: -8; H9c2 protect: 38; ARFGAP1 inh: 8

Results for COc1cc(CN2C[C@@H](CO)O[C@@H](n3cnc4c(NCc5ccncc5)ncnc43)C2)cc(OC)c1OC ?
Neddylation inh: 8; ASAP1 inh: 4; H9c2 protect: 4; ARFGAP1 inh: 22

Results for Oc1ccc(Cl)cc1C=Nc1ccc(Br)cc1 ?
Neddylation inh: 2; ASAP1 inh: 0; H9c2 protect: 50*; ARFGAP1 inh: 1

Results for O=C(Nc1ccc(F)cc1)N[C@H]1CC[C@H](CCNS(=O)(=O)c2cccc(Cl)c2)O[C@@H]1CO ?
Neddylation inh: -11; ASAP1 inh: -12; ARFGAP1 inh: -3

What do the screens show for `N#CCn1cc(/C=N/NC(=O)c2cc3c(ccc4ccccc43)o2)c2ccccc21`?
ASAP1 inh: 8; H9c2 protect: 26; ARFGAP1 inh: 21

How did CCCCCC(=O)N1C[C@H](O)[C@@H](n2cc(-c3ccc(F)cc3)nn2)C[C@@H]1c1ccc(OC)cc1 do in these assays?
Neddylation inh: 5; ASAP1 inh: 8; H9c2 protect: 17; ARFGAP1 inh: 0

Results for Cc1ccc(N2C(N)=C(C#N)C(c3cccnc3)C3=C2CCCC3=O)cc1 (stereo not drawn) ?
Neddylation inh: 7; ASAP1 inh: -2; H9c2 protect: 21; ARFGAP1 inh: -3

How did CC(C)CC[n+]1ccn(-c2nc3ccccc3nc2[N-]S(=O)(=O)c2ccc(Cl)cc2)c1 do in these assays?
Neddylation inh: 39*; ASAP1 inh: -2; H9c2 protect: -6; ARFGAP1 inh: 2; Neddyl conf: inactive

Results for COc1ccc(-c2nc(C#N)c(NCc3ccc(F)cc3)o2)cc1OC ?
ASAP1 inh: 1; H9c2 protect: 17; ARFGAP1 inh: -6
